Laboratory results from ChEMBL document CHEMBL4480426, “Novel multi-target directed ligands based on annelated xanthine scaffold with aromatic substituents acting on adenosine receptor and monoamine oxidase B. Synthesis, in vitro and in silico studies” (Bioorg Med Chem, 2019).

Key:
Adenosine receptor A1 [1] = biological target: T1, Adenosine receptor A1 (Rattus norvegicus, UniProt P25099); test: Displacement of [3H]CCPA from adenosine A1 receptor in rat brain cortical membranes; assay type: cell membranes
T1 sequence (P25099 whole entry): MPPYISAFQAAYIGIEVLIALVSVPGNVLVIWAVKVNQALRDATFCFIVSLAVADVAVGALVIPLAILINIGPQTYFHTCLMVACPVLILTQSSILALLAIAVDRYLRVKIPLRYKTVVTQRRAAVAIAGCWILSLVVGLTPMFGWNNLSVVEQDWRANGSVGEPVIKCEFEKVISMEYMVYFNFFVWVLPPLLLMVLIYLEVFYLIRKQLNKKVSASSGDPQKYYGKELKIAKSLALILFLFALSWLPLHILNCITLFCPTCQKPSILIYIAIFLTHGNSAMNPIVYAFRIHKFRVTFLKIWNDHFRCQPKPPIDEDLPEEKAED

[2] = biological target: T2, Amine oxidase [flavin-containing] A (Homo sapiens, UniProt P21397); test: Inhibition of recombinant human MAOA expressed in baculovirus infected BTI insect cells at 1 to 100 uM using p-tyramine as substrate preincubated for 30 mins followed by substrate addition and measured over 45 mins by horseradish peroxidase-Amplex Red-coupled fluorometric assay relative to control; details: 0.75 h
T2 sequence (P21397 whole entry): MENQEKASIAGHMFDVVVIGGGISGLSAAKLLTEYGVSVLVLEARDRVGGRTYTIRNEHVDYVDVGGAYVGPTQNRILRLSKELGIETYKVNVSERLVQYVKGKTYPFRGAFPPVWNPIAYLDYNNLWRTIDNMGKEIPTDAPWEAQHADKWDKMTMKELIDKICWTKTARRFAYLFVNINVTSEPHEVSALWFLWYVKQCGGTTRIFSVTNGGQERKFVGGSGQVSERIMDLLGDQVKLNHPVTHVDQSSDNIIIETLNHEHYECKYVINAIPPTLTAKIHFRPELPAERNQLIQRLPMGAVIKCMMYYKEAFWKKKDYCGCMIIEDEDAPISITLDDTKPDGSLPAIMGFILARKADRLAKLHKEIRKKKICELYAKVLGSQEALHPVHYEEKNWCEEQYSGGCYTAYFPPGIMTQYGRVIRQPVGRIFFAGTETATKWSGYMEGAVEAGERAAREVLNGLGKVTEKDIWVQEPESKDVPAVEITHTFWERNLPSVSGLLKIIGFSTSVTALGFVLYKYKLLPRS
How it was run: (§1)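 Human recombinant MAO-A or MAO-B enzyme. Activity detected fluorometrically with the Amplex Red monoamine oxidase assay.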

[3] = biological target: T3, Amine oxidase [flavin-containing] B (Homo sapiens, UniProt P27338); test: Inhibition of recombinant human MAOB expressed in baculovirus infected BTI insect cells using p-tyramine as substrate preincubated for 30 mins followed by substrate addition and measured over 45 mins by horseradish peroxidase-Amplex Red-coupled fluorometric assay; how it was run: as §1
T3 sequence (P27338 whole entry): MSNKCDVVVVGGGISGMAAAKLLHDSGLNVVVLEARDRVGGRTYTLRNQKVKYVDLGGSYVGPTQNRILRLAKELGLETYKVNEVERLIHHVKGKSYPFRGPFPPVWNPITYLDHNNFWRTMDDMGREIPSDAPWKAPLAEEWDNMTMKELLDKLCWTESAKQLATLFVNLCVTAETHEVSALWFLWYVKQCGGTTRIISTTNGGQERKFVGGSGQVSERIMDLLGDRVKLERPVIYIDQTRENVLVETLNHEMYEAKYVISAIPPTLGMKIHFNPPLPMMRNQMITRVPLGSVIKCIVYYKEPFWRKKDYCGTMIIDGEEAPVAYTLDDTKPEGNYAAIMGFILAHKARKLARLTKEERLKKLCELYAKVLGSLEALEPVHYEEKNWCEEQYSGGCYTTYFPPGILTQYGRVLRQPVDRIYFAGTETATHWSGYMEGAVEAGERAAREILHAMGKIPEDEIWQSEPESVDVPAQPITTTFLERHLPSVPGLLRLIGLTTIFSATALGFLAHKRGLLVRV

Adenosine receptor A2b = biological target: T4, Adenosine receptor A2b (Homo sapiens, UniProt P29275); test: Displacement of [3H]PSB603 from recombinant human adenosine A2b receptor expressed in HEK293 cells; assay type: cell-based
T4 sequence (P29275 whole entry): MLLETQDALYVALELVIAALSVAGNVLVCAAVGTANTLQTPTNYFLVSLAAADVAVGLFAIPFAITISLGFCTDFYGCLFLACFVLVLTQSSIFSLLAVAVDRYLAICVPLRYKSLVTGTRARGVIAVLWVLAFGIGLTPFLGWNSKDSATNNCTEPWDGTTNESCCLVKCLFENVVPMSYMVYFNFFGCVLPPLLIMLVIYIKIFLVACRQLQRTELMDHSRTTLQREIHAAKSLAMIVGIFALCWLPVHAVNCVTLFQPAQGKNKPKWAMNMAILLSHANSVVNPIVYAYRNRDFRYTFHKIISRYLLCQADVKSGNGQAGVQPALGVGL

Adenosine receptor A2a = Adenosine receptor A2a (Homo sapiens, UniProt P29274); test: Displacement of [3H]MSX2 from recombinant human adenosine A2a receptor expressed in HEK293 cells; assay type: cell-based
Sequence of Adenosine receptor A2a (P29274 whole entry): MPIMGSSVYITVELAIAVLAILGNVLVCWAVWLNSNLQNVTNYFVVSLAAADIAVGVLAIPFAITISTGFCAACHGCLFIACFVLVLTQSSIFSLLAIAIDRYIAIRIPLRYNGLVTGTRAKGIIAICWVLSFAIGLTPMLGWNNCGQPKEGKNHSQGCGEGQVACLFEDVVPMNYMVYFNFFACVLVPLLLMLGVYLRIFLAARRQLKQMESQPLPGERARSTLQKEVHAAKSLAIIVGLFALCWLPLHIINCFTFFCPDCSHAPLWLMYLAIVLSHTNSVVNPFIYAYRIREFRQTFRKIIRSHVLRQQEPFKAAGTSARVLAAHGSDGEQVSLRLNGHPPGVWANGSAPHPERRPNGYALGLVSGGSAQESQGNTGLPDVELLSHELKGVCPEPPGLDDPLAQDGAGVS

[4] = biological target: T2, Amine oxidase [flavin-containing] A; test: Inhibition of recombinant human MAOA expressed in baculovirus infected BTI insect cells using p-tyramine as substrate preincubated for 30 mins followed by substrate addition and measured over 45 mins by horseradish peroxidase-Amplex Red-coupled fluorometric assay; how it was run: as §1
Adenosine receptor A3 = biological target: T5, Adenosine receptor A3 (Homo sapiens, UniProt P0DMS8); test: Displacement of [3H]PSB11 from recombinant human adenosine A3 receptor expressed in CHO cells; assay type: cell-based
T5 sequence (P0DMS8 whole entry): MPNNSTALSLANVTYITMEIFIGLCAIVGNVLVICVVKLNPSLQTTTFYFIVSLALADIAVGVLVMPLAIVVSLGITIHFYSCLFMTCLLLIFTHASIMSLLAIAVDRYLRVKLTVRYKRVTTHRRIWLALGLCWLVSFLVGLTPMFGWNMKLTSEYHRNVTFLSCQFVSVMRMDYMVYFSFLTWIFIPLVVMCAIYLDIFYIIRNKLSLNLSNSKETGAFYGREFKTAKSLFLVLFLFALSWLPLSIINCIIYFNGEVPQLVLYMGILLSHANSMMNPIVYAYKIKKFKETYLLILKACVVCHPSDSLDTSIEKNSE

[5] = biological target: T6, Adenosine receptor A2b (Homo sapiens) (UniProt P29275); test: Displacement of [3H]PSB603 from recombinant human adenosine A2b receptor expressed in HEK293 cells at 1 uM relative to control; assay type: cell-based
T6 sequence (whole entry): T4 sequence (P29275 whole entry)
How it was run: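 Purchased membranes of HEK cells expressing human A2A ([3H]MSX-2) or human A2B ([3H]PSB-603). A single high compound concentration is screened first; for potent compounds, full inhibition curves spanning 3 orders of magnitude. At least three independent experiments.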

[6] = biological target: T7, Adenosine receptor A1 (Homo sapiens) (UniProt P30542); test: Displacement of [3H]CCPA from recombinant human adenosine A1 receptor expressed in CHO cells at 1 uM relative to control; assay type: cell-based
T7 sequence (whole entry): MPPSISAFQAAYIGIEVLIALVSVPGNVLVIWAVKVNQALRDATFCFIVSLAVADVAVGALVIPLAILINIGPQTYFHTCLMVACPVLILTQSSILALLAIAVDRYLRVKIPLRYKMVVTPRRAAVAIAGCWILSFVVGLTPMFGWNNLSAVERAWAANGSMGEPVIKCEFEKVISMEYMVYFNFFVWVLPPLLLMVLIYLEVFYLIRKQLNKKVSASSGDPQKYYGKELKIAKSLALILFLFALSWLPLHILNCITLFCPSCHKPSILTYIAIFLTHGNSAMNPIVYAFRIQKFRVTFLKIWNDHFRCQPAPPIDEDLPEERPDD
How it was run: (§2)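 Purchased membranes of CHO cells expressing human A1 ([3H]CCPA) or human A3 ([3H]PSB-11). A single high compound concentration is screened first; for potent compounds, full inhibition curves spanning 3 orders of magnitude. At least three independent experiments.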

[7] = biological target: T8, Adenosine receptor A3 (Homo sapiens) (UniProt P0DMS8); test: Displacement of [3H]PSB11 from recombinant human adenosine A3 receptor expressed in CHO cells at 1 uM relative to control; assay type: cell-based; how it was run: as §2
T8 sequence (whole entry): T5 sequence (P0DMS8 whole entry)

Adenosine receptor A1 [8] = biological target: T9, Adenosine receptor A1 (Homo sapiens, UniProt P30542); test: Displacement of [3H]CCPA from recombinant human adenosine A1 receptor expressed in CHO cells; assay type: cell-based
T9 sequence (P30542 whole entry): T7 sequence (whole entry)

Structure (SMILES) | Ki (Adenosine receptor A1 [1]) | inhibition (INH) [2] | IC50 [3] | Ki (Adenosine receptor A2b) | Ki (Adenosine receptor A2a) | IC50 [4] | Ki (Adenosine receptor A3) | inhibition [5] | inhibition [6] | inhibition [7] | Ki (Adenosine receptor A1 [8])
Cn1c(=O)c2c(nc3n2CCCN3Cc2ccc(F)c(Br)c2)n(C)c1=O | 4360 nM | 1% | 346 nM | > 1000 nM | 8270 nM | > 1000 nM | > 1000 nM | – | – | – | –
Cn1c(=O)c2c(nc3n2CCCCN3Cc2ccccc2Cl)n(C)c1=O | – | 4% | 343 nM | > 1000 nM | 881 nM | > 1000 nM | > 1000 nM | 41% | 10% | 15% | > 1000 nM
Cn1c(=O)c2c(nc3n2CCCN3Cc2cccc(Br)c2)n(C)c1=O | 965 nM | -1% | 396 nM | > 1000 nM | 1700 nM | > 1000 nM | > 1000 nM | – | – | – | –
Cn1c(=O)c2c(nc3n2CCCN3Cc2cc(Cl)ccc2Cl)n(C)c1=O | 3020 nM | – | 758 nM | > 1000 nM | > 1000 nM | – | > 1000 nM | – | – | – | –
COc1ccccc1CN1CCCCn2c1nc1c2c(=O)n(C)c(=O)n1C | – | 2% | 1920 nM | > 1000 nM | 959 nM | > 1000 nM | > 1000 nM | 16% | 13% | 19% | > 1000 nM
COc1ccc(CN2CCCn3c2nc2c3c(=O)n(C)c(=O)n2C)cc1Cl | > 1000 nM | 38% | 407 nM | > 1000 nM | 8000 nM | > 100000 nM | > 1000 nM | – | – | – | –
Cn1c(=O)c2c(nc3n2CCCCN3Cc2ccc(F)c(Br)c2)n(C)c1=O | – | -6% | 171 nM | > 1000 nM | > 1000 nM | > 1000 nM | > 1000 nM | 43% | 23% | 20% | > 1000 nM
Cn1c(=O)c2c(nc3n2CCCCN3Cc2cccc(Br)c2)n(C)c1=O | – | 6% | 371 nM | > 1000 nM | > 1000 nM | > 1000 nM | > 1000 nM | 41% | – | 26% | 651 nM
Cn1c(=O)c2c(nc3n2CCN3Cc2ccccc2Br)n(C)c1=O | – | 13% | 991 nM | > 1000 nM | 887 nM | > 1000 nM | > 1000 nM | 21% | 24% | 37% | > 1000 nM
Cn1c(=O)c2c(nc3n2CCCN3Cc2ccc(Br)cc2F)n(C)c1=O | 4130 nM | -2% | 426 nM | > 1000 nM | > 1000 nM | > 1000 nM | > 1000 nM | – | – | – | –
Cc1cccc(CN2CCCn3c2nc2c3c(=O)n(C)c(=O)n2C)c1 | 1910 nM | 17% | 313 nM | > 1000 nM | > 1000 nM | > 100000 nM | > 1000 nM | – | – | – | –
Cn1c(=O)c2c(nc3n2CCCN3Cc2ccc(F)cc2Cl)n(C)c1=O | > 1000 nM | – | 411 nM | > 1000 nM | > 1000 nM | – | > 1000 nM | – | – | – | –
Cn1c(=O)c2c(nc3n2CCCN3Cc2ccccc2F)n(C)c1=O | 1780 nM | -1% | 583 nM | > 1000 nM | 1210 nM | > 1000 nM | > 1000 nM | – | – | – | –
Cn1c(=O)c2c(nc3n2CCCN3Cc2ccc(Cl)c(C(F)(F)F)c2)n(C)c1=O | > 1000 nM | 2% | 310 nM | > 1000 nM | > 1000 nM | > 1000 nM | > 1000 nM | – | – | – | –
Cn1c(=O)c2c(nc3n2CCCN3Cc2ccc(Cl)c(F)c2)n(C)c1=O | > 1000 nM | 9% | 264 nM | > 1000 nM | > 1000 nM | > 100000 nM | > 1000 nM | – | – | – | –
Cn1c(=O)c2c(nc3n2CCCN3Cc2ccc(C(C)(C)C)cc2)n(C)c1=O | – | – | 1350 nM | – | – | – | – | – | – | – | –
Cn1c(=O)c2c(nc3n2CCCN3Cc2cc(C(F)(F)F)ccc2Cl)n(C)c1=O | 931 nM | – | 1070 nM | > 1000 nM | > 1000 nM | – | > 1000 nM | – | – | – | –
Cn1c(=O)c2c(nc3n2CCCN3Cc2ccc(Cl)cc2F)n(C)c1=O | 4900 nM | 2% | 377 nM | > 1000 nM | 8910 nM | > 1000 nM | > 1000 nM | – | – | – | –
COc1ccc(Cl)c(CN2CCCn3c2nc2c3c(=O)n(C)c(=O)n2C)c1F | 927 nM | 16% | 840 nM | – | 627 nM | > 100000 nM | – | – | – | – | –
Cn1c(=O)c2c(nc3n2CCCN3Cc2cc(Br)ccc2F)n(C)c1=O | 486 nM | – | 1180 nM | > 1000 nM | > 1000 nM | – | > 1000 nM | – | – | – | –
